This is an account of results in PMC9786734 (Biomedical Chromatography, 2022).

Data set [1] in a line: Stability of methanolic stock solutions. Format: physicochemical. The following applies: 1.5 months at −30°C, methanol. The gist of the method:
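Single-analyte stocks (0.5 mg/ml in methanol, made from 300–500 µg of weighed solid) stored 1.5 months at −30°C, then reanalysed by LC–MS/MS.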

Data set [2] in a line: Short-term stability in mouse tissue homogenates. Format: in vitro ADME. The gist of the method:
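Blank homogenate made by homogenising the whole organ in ice-cold 2% (w/v) BSA in water. Medium QC (100 ng/ml) prepared by diluting high-QC plasma into the homogenate. Held 5 h at room temperature (n = 4), then acetonitrile protein precipitation with internal standard and LC–MS/MS quantification. Peak-area ratios were read from a 1/x²-weighted calibration line.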

Data set [3] is described as follows: Pilot pharmacokinetic and tissue distribution study in mice after oral EAI045. In kind it is in vivo, mouse (FVB/NRj wild-type, female). In a few lines:
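Five female FVB/NRj mice, 10–15 weeks old, fasted 3 h, then given one 20 mg/kg oral gavage dose. Vehicle: DMSO stock at 4 mg/ml, diluted with polysorbate 80–ethanol (1:1) and 5% glucose to 2 mg/ml. Tail-vein blood taken at 5, 15, 30 min, 1 and 2 h. At 4 h, cardiac puncture under isoflurane, then organs homogenised in 2% BSA. Cmax/Tmax observed; AUC0–t by trapezoidal rule; CL/F = dose/AUC0–t; mean ± SD.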

Data set [4] can be described thus: Stability in mouse plasma QC samples. In kind it is in vitro ADME. The gist of the method: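 Pooled female mouse lithium–heparin plasma QCs at high (1,500 ng/ml) and low (6 ng/ml) levels, as 10 µl portions (n = 4). Three conditions: room temperature for 5 and 24 h; three freeze–thaw cycles (1 h thaw at room temperature, 1 day at −30°C); and 1.5 months at −30°C. Quantified by LC–MS/MS after acetonitrile precipitation.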

Where [5] appears, read: female, FVB/NRj, mouse, plasma, po, 20 mg/kg.

As a reminder, the AUC(0-t) is exposure summed from dosing to a finite time, without extrapolation to infinity. A lower AUC(0-t) goes with low exposure. A word on the Cmax: it is the peak of the concentration-time curve. By Tmax is commonly meant the time at which the peak concentration occurs. As usually defined, the half-life is the time needed for the level to fall by half in the phase considered. The low end stands for fast loss, the high end for slow loss. For the molecule `O=C(O)C(c1cc(F)ccc1O)N1Cc2ccccc2C1=O` (stereo not drawn) [PIA, (5‐fluoro‐2‐hydroxyphenyl)(1‐oxo‐1,3‐dihydro‐2H‐isoindol‐2‐yl)acetic acid], the “recovery of methanolic stock solution” value in data set [1] is listed as 98.3%. The same molecule came in with a recovery at 5 h, 100 ng/ml in data set [2] (SIWC homogenate) of 104 ± 3.4%. The same molecule showed a recovery at 5 h, 100 ng/ml in data set [2] (brain homogenate) of 99.7 ± 5.1%. In data set [2] (kidney homogenate), this molecule displayed a recovery at 5 h, 100 ng/ml of 99.4 ± 2.4%. The molecule also returned a recovery at 5 h, 100 ng/ml in data set [2] (liver homogenate) of 114 ± 10.9%. This molecule registered a recovery at 5 h, 100 ng/ml in data set [2] (lung homogenate) of 107 ± 2%. Also, in data set [2] (spleen homogenate), the recovery at 5 h, 100 ng/ml was found to be 107 ± 7.6%. Besides, the concentration at 4 h in data set [3] (female, FVB/NRj, mouse, brain, po, 20 mg/kg) was 9.8 ng/g. The same molecule registered a concentration at 4 h in data set [3] (female, FVB/NRj, mouse, kidney, po, 20 mg/kg) of 0.0308 µg/mL. Also, in data set [3] (setting [5]), the AUC(0-t) worked out at 1.87 µg·h/mL, the Cmax was 1.52 µg/mL, the Tmax fell in the range of 15 to 30 min and the half-life is 70.2 ± 12.6 min. For the same molecule, the “metabolite level compared with EAI045 (ratio)” value in data set [3] (pilot study, SIWC) is “ca. 5%”. Further, in data set [3] (pilot study, all matrices except SIWC), the “metabolite level compared with EAI045” value is listed as “higher than 10%”. Moreover, the “plasma concentration (chromatogram sample)” value in data set [3] (plasma sample from a single mouse, oral 20 mg/kg EAI045) came to 0.133 µg/mL. In addition, the “time by which PIA was more abundant in plasma than the parent drug” value in data set [3] (plasma, oral 20 mg/kg EAI045, mice) is on record as no more than 15 min. The “absolute amount retrieved from SIWC” value in data set [3] (small intestine with contents, 4 h after oral 20 mg/kg EAI045, mice, data not shown) is recorded as ~ 0.074 % of the EAI045 dose. Further, in data set [4], the recovery at 1.5 months, 6 ng/ml worked out at 110 ± 9.6%; the recovery at 1.5 months, 1500 ng/ml worked out at 90.8 ± 2.4%; the recovery at 5 h, 6 ng/ml is 93.3 ± 1.8%; the recovery at 5 h, 1500 ng/ml came out at 102 ± 4.1%. For the same molecule, in data set [4], the recovery at 24 h, 6 ng/ml was 101 ± 8.3% and the recovery at 24 h, 1500 ng/ml stood at 100 ± 6.2%.
